Source: ChEMBL document CHEMBL3351720, “Design, synthesis and evaluation of benzoisothiazolones as selective inhibitors of PHOSPHO1” (Bioorg Med Chem Lett, 2014)

Columns and labels:
[1] = molecular target: T1, Phosphomannomutase 2 (Homo sapiens, UniProt O15305); experiment: Inhibition of PMM2 (unknown origin)
T1 sequence (O15305 whole entry): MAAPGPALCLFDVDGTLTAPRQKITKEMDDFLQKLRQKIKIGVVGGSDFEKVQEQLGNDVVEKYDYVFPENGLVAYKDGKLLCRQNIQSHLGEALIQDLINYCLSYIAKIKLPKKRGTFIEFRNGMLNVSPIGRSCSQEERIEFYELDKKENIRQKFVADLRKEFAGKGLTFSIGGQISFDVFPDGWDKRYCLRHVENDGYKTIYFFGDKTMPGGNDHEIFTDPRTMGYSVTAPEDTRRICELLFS

[2] = molecular target: T2, Mannose-6-phosphate isomerase (Homo sapiens, UniProt P34949); experiment: Inhibition of phosphomannose isomerase (unknown origin)
T2 sequence (P34949 whole entry): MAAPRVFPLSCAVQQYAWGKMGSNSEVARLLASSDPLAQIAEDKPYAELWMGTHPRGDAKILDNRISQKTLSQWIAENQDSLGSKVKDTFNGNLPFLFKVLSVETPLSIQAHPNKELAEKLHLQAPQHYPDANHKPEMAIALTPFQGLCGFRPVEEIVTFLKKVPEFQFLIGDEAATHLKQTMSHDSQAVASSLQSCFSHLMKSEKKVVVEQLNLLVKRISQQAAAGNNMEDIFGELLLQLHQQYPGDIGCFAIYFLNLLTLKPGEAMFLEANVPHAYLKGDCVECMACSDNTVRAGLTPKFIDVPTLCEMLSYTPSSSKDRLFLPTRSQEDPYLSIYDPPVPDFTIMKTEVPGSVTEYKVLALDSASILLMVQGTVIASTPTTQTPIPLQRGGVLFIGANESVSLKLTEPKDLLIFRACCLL

[3] = molecular target: T3, Phosphoethanolamine/phosphocholine phosphatase (Homo sapiens, UniProt Q8TCT1); experiment: Inhibition of PHOSPHO1 phosphoethanolamine activity (unknown origin) assessed as amount of inorganic phosphate release after 30 mins
T3 sequence (Q8TCT1 whole entry): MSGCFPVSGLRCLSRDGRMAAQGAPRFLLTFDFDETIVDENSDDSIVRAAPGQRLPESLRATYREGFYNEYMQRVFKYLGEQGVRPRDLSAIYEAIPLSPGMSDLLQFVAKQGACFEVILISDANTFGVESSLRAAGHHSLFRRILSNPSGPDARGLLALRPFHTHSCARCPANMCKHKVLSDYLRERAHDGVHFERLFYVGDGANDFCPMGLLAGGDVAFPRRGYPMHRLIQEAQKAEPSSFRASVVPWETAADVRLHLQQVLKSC

[4] = Permeability of the compound at donor pH 7.4 and acceptor pH 7.4 by PAMPA; type: ADME
Outline: (§1)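 PAMPA with the acceptor compartment at pH 7.4 and the donor at pH 5.0, 6.2 or 7.4. Permeability reported as ×10^-6 cm/s. Part of an in vitro ADME panel.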

[5] = Plasma protein binding in human at 10 uM by LC-MS analysis; type: ADME, cell-free; conditions: read-out: PPB (converted)
Outline: (§2)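 Read-out was % of compound bound in human or mouse plasma, each tested at 1 µM and 10 µM.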

[6] = Plasma protein binding in mouse at 10 uM by LC-MS analysis; type: ADME, cell-free; conditions: read-out: PPB (converted); outline: as §2
[7] = Permeability of the compound at donor pH 5.0 and acceptor pH 7.4 by PAMPA; type: ADME; outline: as §1
[8] = Aqueous solubility of the compound in pH 7.4 pION buffer by UV kinetic solubility method; type: physicochemical
Outline: (§3)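 Kinetic solubility in pION's buffer at pH 5.0, 6.2 or 7.4, reported in µg/ml. Part of an in vitro ADME panel.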

[9] = Cytotoxicity against human Fa2N-4 cells after 24 hrs by ATP-lite 1-step assay; type: cell-based; conditions: fa2n-4, 24 h, read-out: LC50 (the source's name)
[10] = molecular target: T4, Ectonucleotide pyrophosphatase/phosphodiesterase family member 1 (Homo sapiens, UniProt P22413); experiment: Inhibition of NPP1 (unknown origin)
T4 sequence (P22413 whole entry): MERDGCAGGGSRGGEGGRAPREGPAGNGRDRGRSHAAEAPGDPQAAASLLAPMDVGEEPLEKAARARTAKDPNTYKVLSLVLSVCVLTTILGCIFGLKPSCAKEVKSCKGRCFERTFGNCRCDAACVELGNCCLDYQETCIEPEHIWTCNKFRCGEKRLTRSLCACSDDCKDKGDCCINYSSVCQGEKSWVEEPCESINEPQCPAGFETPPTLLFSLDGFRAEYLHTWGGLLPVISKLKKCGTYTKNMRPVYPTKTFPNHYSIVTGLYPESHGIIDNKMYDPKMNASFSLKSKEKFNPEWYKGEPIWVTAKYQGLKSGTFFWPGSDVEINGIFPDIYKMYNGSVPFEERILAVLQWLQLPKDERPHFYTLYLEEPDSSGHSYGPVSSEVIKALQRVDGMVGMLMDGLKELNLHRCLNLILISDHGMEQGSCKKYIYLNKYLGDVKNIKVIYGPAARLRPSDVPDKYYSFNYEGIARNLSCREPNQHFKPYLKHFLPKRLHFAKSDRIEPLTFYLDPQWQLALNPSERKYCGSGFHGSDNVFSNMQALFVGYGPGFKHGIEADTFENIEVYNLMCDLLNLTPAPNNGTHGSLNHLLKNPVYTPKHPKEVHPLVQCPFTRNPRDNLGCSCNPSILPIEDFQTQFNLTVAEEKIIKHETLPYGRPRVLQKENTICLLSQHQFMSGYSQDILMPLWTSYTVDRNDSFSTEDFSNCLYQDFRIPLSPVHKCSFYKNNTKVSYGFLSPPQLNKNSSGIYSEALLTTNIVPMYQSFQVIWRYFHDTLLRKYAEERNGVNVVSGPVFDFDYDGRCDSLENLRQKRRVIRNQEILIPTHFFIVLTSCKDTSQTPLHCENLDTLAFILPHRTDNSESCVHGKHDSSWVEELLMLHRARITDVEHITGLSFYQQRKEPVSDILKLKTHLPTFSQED

[11] = molecular target: T5, Alkaline phosphatase, tissue-nonspecific isozyme (Homo sapiens, UniProt P05186)
T5 sequence (P05186 whole entry): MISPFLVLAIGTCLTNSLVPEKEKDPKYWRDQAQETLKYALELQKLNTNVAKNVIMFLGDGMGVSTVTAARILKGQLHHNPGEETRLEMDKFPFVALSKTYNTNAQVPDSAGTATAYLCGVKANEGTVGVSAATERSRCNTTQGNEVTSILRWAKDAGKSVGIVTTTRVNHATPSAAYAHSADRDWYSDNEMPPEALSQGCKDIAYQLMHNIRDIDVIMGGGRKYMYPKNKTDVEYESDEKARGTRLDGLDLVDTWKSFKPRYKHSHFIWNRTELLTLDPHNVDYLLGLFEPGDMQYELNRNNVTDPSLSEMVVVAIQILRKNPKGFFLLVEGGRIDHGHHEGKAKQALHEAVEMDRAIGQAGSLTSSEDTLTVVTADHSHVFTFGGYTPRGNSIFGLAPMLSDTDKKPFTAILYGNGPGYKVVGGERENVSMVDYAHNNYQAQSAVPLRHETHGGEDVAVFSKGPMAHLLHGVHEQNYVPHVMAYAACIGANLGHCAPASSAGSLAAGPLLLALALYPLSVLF

[12] = Metabolic stability in human plasma assessed as compound remaining at 1:1 1 x pH7.4 PBS measured at 3 hrs by LC-MS/MS analysis; type: ADME, cell-free; conditions: pH 7.4, read-out: Stability
Outline: (§4)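 Stability of each analogue was reported as % of compound remaining. For liver microsomes this was after 1 hr, with runs with and without NADPH. For plasma this was after 3 hrs in plasma mixed 1:1 with 1× PBS, pH 7.4. Both human and mouse matrices were used.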

[13] = Metabolic stability in human plasma assessed as compound remaining at 1 x pH7.4 PBS measured at 3 hrs by LC-MS/MS analysis; type: ADME, cell-free; conditions: pH 7.4, read-out: Stability; outline: as §4
[14] = Metabolic stability in mouse liver microsomes measured at 1 uM after 1 hr at pH 7.4 by LC-MS/MS analysis; type: ADME; conditions: read-out: Stability; outline: as §4
[15] = Inhibition of Streptococcus pneumoniae diphosphomevalonate decarboxylase assessed as conversion of (R)-5-diphosphomevalonate to ADP by fluorometry
[16] = Permeability of the compound at donor pH 6.2 and acceptor pH 7.4 by PAMPA; type: ADME; outline: as §1
[17] = Metabolic stability in mouse plasma assessed as compound remaining at 1 x pH7.4 PBS measured at 3 hrs by LC-MS/MS analysis; type: ADME, cell-free; conditions: pH 7.4, read-out: Stability; outline: as §4
[18] = Metabolic stability in mouse plasma assessed as compound remaining at 1:1 1 x pH7.4 PBS measured at 3 hrs by LC-MS/MS analysis; type: ADME, cell-free; conditions: pH 7.4, read-out: Stability; outline: as §4
[19] = Metabolic stability in human liver microsomes measured at 1 uM after 1 hr at pH 7.4 by LC-MS/MS analysis; type: ADME; conditions: read-out: Stability; outline: as §4
[20] = Aqueous solubility of the compound in pH 6.2 pION buffer by UV kinetic solubility method; type: physicochemical; outline: as §3
[21] = Plasma protein binding in human at 1 uM by LC-MS analysis; type: ADME, cell-free; conditions: read-out: PPB (converted); outline: as §2
[22] = Plasma protein binding in mouse at 1 uM by LC-MS analysis; type: ADME, cell-free; conditions: read-out: PPB (converted); outline: as §2
[23] = Aqueous solubility of the compound in pH 5 pION buffer by UV kinetic solubility method; type: physicochemical; outline: as §3

## O=c1c2ccccc2sn1-c1ccc(F)cc1
[1]
  IC50: > 20 µM
[2]
  IC50: 3.4 µM

## Cc1ccc(C)c(-n2sc3cc(F)ccc3c2=O)c1
[3]
  IC50: 3.3 µM

## COc1ccc(-n2sc3cc(F)ccc3c2=O)cc1
[1]
  IC50: > 10 µM
[3]
  IC50: 6.7 µM

## O=c1c2ccccc2sn1-c1cc(S(=O)(=O)N2CCOCC2)ccc1N1CCOCC1
[3]
  IC50: 1.2 µM

## Cc1ccc(C)c(-n2sc3ccccc3c2=O)c1
[1]
  IC50: > 20 µM
[3]
  IC50: 4 µM

## O=c1c2ccccc2sn1-c1cc(S(=O)(=O)N2CCOCC2)ccc1N1CCCC1
[3]
  IC50: 7.5 µM

## Cc1ccc(-n2sc3ccccc3c2=O)cc1S(=O)(=O)N1CCCCC1
[1]
  IC50: 11 µM

## Cc1ccc(-n2sc3ccccc3c2=O)cc1
[1]
  IC50: > 30 µM
[3]
  IC50: 1.3 µM
[2]
  IC50: 3.9 µM

## O=c1c2ccccc2sn1-c1cccc(Cl)c1
[1]
  IC50: > 30 µM

## O=c1c2ccccc2sn1-c1ccc(F)c(Cl)c1
[1]
  IC50: > 100 µM
[2]
  IC50: > 50 µM

## CN(C)C(=O)c1cccc(-n2sc3ccccc3c2=O)c1
[4]
  permeability: 97 ×10⁻⁶ cm/s
[5]
  fraction unbound at 10 µM: 0.558
[6]
  fraction unbound at 10 µM: 0.533
[7]
  permeability: 94 ×10⁻⁶ cm/s
[8]
  solubility kinetic: > 30 µg/mL
[9]
  CC50: > 50 µM
[10]
  IC50: > 30 µM
[11]
  IC50: > 100 µM
[12]
  remaining at 3 h: 60%
[13]
  remaining at 3 h: 18.9%
[14]
  remaining at 1 h, 1 µM: 56.6%
[15]
  IC50: 24 µM
[16]
  permeability: 92 ×10⁻⁶ cm/s
[17]
  remaining at 3 h: 76.2%
[18]
  remaining at 3 h: 56.9%
[19]
  remaining at 1 h, 1 µM: 45.7%
[20]
  solubility kinetic: > 30 µg/mL
[21]
  fraction unbound at 1 µM: 0.587
[22]
  fraction unbound at 1 µM: 0.52
[23]
  solubility kinetic: > 30 µg/mL
